Holding throughout (type): functional, cell-based
One test relates to SNB-19. Put plainly: Antiproliferative activity against human SNB-19 cells assessed as inhibition of cell proliferation measured by MTT assay. The method in brief:
(§1)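 Tumour cell panel: HCT116 (colorectal carcinoma), PC3 (prostate adenocarcinoma), HL60 (acute promyelocytic leukaemia), SNB19 (astrocytoma). Antiproliferative effect reported as half-maximal inhibitory concentration (IC50, µM) for each line.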
(Tetrazolium dyes change colour on reduction, which living cells bring about.)

In the next test the test system is HL-60. Put plainly: Antiproliferative activity against human HL-60 cells assessed as inhibition of cell proliferation measured by MTT assay. The method in brief:
as §1

For the next test, the system named is HCT-116. Put plainly: Antiproliferative activity against human HCT-116 cells assessed as inhibition of cell proliferation measured by MTT assay. The method in brief: as §1
For another test, the system named is PC-3. Nature of the test: Antiproliferative activity against human PC-3 cells assessed as inhibition of cell proliferation measured by MTT assay. The method in brief: as §1
In a further test the test system is HeLa. Nature of the test: Cytotoxicity against human HeLa cells assessed as inhibition of cell viability.
The subject of another test is A549. Put plainly: Antiproliferative activity against human A549 cells assessed as inhibition of cell proliferation.
In another test the test system is B16-F10. Put plainly: Antiproliferative activity against mouse B16-F10 cells assessed as inhibition of cell proliferation.

A word on the IC50: it is the concentration that inhibits the measured activity by half.

Take `Nc1nc(-c2ccc([N+](=O)[O-])cc2)cc(-c2cnn(-c3ccccc3)n2)n1`: the IC50 is 132 µM in the test with SNB-19, above 200 µM in the test on HL-60, 133 µM in the test on HCT-116 and above 200 µM with PC-3.
As to `Nc1ccc(-c2cc(-c3cnn(-c4ccccc4)n3)nc(N)n2)cc1`, the IC50 with SNB-19 was determined as 106 µM; with HL-60, 68.2 µM; in the test on HCT-116, 95.3 µM; in the test on PC-3, 58.2 µM.
For the molecule `Nc1nc(-c2ccccc2)cc(-c2cn(-c3ccccc3)nc2-c2ccc([N+](=O)[O-])cc2)n1`, the IC50 with HeLa came to 5.47 µM.
For `Nc1nc(-c2ccccc2)cc(-c2cccs2)n1`, the IC50 was 85.1 µM in the test on SNB-19, 70.3 µM with HL-60, 57 µM with HCT-116 and 33.6 µM with PC-3.
In the same order, the values of `Nc1nc(-c2ccccc2)cc(-c2ccc[nH]2)n1` are 174 µM, 29.3 µM, 55.5 µM and 81.5 µM.
Turning to `Cc1ccc(-c2cc(C(F)(F)F)nn2-c2ccc(S(N)(=O)=O)cc2)cc1` [CELECOXIB], the half-maximal inhibitory concentration (IC50) in the test with A549 turned out to be 16.3 µM; in the test on B16-F10, 16.2 µM.
As for `Nc1nc(-c2ccccc2)cc(-c2cnn(-c3ccccc3)n2)n1`, the IC50 in the test with SNB-19 is above 200 µM; in the test with HL-60 it was 66.5 µM; with HCT-116, 120 µM; in the test with PC-3 it was 142 µM.

The record behind these values is ChEMBL document CHEMBL4808197, “Synthesis, docking, machine learning and antiproliferative activity of the 6-ferrocene/heterocycle-2-aminopyrimidine and 5-ferrocene-1H-Pyrazole derivatives obtained by microwave-assisted Atwal reaction as potential anticancer agents” (Bioorg Med Chem Lett, 2021).
